Measurements gathered from unrelated publications.
Each line is one published result; the experiments were not run side by side. In brackets after ≈: the same amount, converted by molar mass.
Organism: Enterococcus faecalis
Effect on: microbial growth

Structure (SMILES) | method | strain | notes | MIC [µg/mL]
C=C(NC(=O)C(=C)NC(=O)c1csc(C2=N[C@@H]3c4csc(n4)[C@H]4NC(=O)c5csc(n5)[C@H]([C@](C)(O)[C@@H](C)O)NC(=O)[C@H]5CSC(=N5)/C(=C/C)NC(=O)[C@H]([C@@H](C)O)NC(=O)c5csc(n5)[C@]3(CC2)NC(=O)[C@H](C)NC(=O)C(=C)NC(=O)[C@H](C)NC(=O)[C@H]([C@@H](C)CC)N[C@@H]2C=Cc3c([C@H](C)O)cc(nc3[C@H]2O)C(=O)O[C@@H]4C)n1)C(N)=O |  |  |  | 0.12 (≈ 0.0721 µM)
COc1ccc2cc1Oc1cc(ccc1OC)CCC(N[C@@H]1CCCc3ccccc31)CCCC2 (stereo partly shown) | broth dilution | ATCC33186 |  | > 100
CCCCCCCCCCCCCCCC(=O)C(F)(F)P(=O)(O)O |  | ATCC33186 |  | 100 (≈ 270 µM)
CCCCCCCCCCCCCCCC(=O)NS(=O)(=O)OC1CCNCC1 | broth dilution | ATCC33186 |  | 12.5 (≈ 29.9 µM)
CCCCCCCCCCCC(=O)CP(=O)(O)O |  | ATCC33186 |  | 25 (≈ 89.8 µM)
CN[C@@H]1[C@H](O)[C@H](NC)[C@H]2O[C@@]3(O)C(=O)C[C@@H](C)O[C@H]3O[C@@H]2[C@H]1O | broth dilution | ATCC33186 |  | 50 (≈ 150 µM)
CCCCCCCCCCCCCCCC(=O)NS(=O)(=O)OC | broth dilution | ATCC33186 |  | 50 (≈ 143 µM)
CCCCCCCCCCCC(=O)C(F)(F)P(=O)(O)O |  | ATCC33186 |  | 100 (≈ 318 µM)
CCCCCCCCCCCCCCCC(=O)NS(=O)(=O)Oc1cccc(Cl)c1 | broth dilution | ATCC33186 |  | 1.6 (≈ 3.59 µM)
Cc1cc(Cl)ccc1-c1ccc(/C=C2\SC(=S)N(CC(=O)O)C2=O)o1 | broth dilution | VRE | drug-resistant strain | 1 to 8 (≈ 2.54 to 20.3 µM)
